An excerpt weighted towards active compounds, which were near 1.8% of everything screened.
mABHD4 FP – inhibitors of mouse ABHD4. Q8VD66. actives 0.54% (n = 370,000). inhibition, % at 8.92 µM. purified mABHD4, FP-Rh probe fluorescence polarization;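 active = inhibition exceeding the mean over every tested compound plus 3 SD, cut at about 30% in these data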
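Doses – 8.92 µM, single dose · Material – wild-type mouse ABHD4 protein · Replication – single well per compound (singlicate) · Measure – percent inhibition of probe binding, normalized to plate controls · Schedule – 45 min compound pre-incubation plus 60 min probe step, 25 °C · Detection – fluorescence polarization with parallel and perpendicular emission, 525/598 nm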
SIAE primary – inhibitors of human sialic acid acetylesterase SIAE | Q9HAT2 | SIAE FP-Rh probe binding, fluorescence polarization | inhibition, % at 9.66 µM | actives 0.69% (n = 370,000) | AID 1053197;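 active = inhibition above a cutoff: mean of compounds within the control limits plus 3 SD of those, cut at about 17% in these data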
TCR CD3 inh – blocks the human TCR-CD3 interaction. actives 0.37% (n = 360,000). inhibition, % at 9.4 µM. AID 651800. TAMRA-labeled TCR probe fluorescence, biochemical; in the data active = inhibition above about 19%;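 note: recombinant mutant TCR 2C K166C tagged with TAMRA read by polarization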
ARNT-TACC3 inh – disrupts binding between human ARNT and TACC3 | actives 0.66% (n = 390,000) | AID 623870 | Q9Y6A5 | inhibition, % at 9.99 µM | AlphaScreen His-ARNT PAS-B/GST-TACC3 binding, luminescence; TACC3 fragment carries E629A point mutation;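 active = mean inhibition of replicates at least 50% and at least half of replicates each reaching 50%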
HTRA1 inh – blocks human HTRA1 serine peptidase. Q92743. recombinant HTRA1, FP-rhodamine activity-based probe, fluorescence polarization. inhibition, % at 5.96 µM. actives 0.5% (n = 340,000). AID 504803; in the data active = inhibition above about 36%
Target sequence (Q92743 whole entry, looked up): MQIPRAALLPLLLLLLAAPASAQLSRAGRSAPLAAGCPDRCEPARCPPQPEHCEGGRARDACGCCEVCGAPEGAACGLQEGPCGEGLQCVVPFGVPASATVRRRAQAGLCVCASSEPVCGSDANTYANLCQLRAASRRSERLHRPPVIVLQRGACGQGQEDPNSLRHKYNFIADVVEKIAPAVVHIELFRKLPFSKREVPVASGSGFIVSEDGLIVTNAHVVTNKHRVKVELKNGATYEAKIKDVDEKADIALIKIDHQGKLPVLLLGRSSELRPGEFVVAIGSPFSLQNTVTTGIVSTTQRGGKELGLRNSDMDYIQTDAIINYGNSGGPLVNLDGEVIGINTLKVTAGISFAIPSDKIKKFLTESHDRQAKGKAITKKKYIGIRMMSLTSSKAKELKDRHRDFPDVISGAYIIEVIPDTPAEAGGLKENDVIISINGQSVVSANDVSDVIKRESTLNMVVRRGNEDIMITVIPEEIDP
HTRA1 inh conf – confirmation of human HTRA1 inhibitors | shares compounds with HTRA1 inh | recombinant HTRA1, FP-rhodamine activity-based probe, fluorescence polarization | inhibition, % at 5.96 µM | actives 66% (n = 1,600) | AID 540248;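 active = mean inhibition over three repeats above a set limit taken from the earlier primary screen, cut at about 37% in these data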;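 note: inhibitors block probe binding so polarization drops and inhibition rises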
Of the large screens only hits and unclear results are named; the others gave an inactive call (follow-up assays come after a bar, where shown).

CCC(=O)NC(c1ccc(C)cc1)c1cc(Cl)c2cccnc2c1O (stereo unspecified)	HTRA1 inh 62.4 (no result: mABHD4 FP, SIAE primary, TCR CD3 inh) | HTRA1 inh conf 76.1
C[C@@H]1CCCCO[C@@H](CN(C)C(=O)c2ccccc2)[C@H](C)CN([C@@H](C)CO)C(=O)c2cc(NC(=O)Nc3ccccc3)ccc2O1	none (no result: mABHD4 FP, SIAE primary, TCR CD3 inh, HTRA1 inh)
CC(C)NC(=O)N(C)C[C@@H]1Oc2c(NC(=O)C3CC3)cccc2C(=O)N([C@H](C)CO)C[C@H]1C	none (no result: mABHD4 FP, SIAE primary, TCR CD3 inh, HTRA1 inh)
COc1ccc(C(=O)Nc2ccc(Cl)c(S(=O)(=O)Nc3ccccc3OC)c2)cc1	none
CNc1c(NS(=O)(=O)c2ccc(Cl)cc2)c(=O)oc2ccccc12	none
COc1cc(C(=O)Oc2c(CN3CCOCC3)cc(Cl)c3cccnc23)cc(OC)c1OC	ARNT-TACC3 inh 70.3, HTRA1 inh 50.0 (no result: mABHD4 FP, SIAE primary, TCR CD3 inh) | HTRA1 inh conf 71.4
C[C@@H]1CN([C@H](C)CO)C(=O)c2cccc(NC(=O)C3CC3)c2O[C@@H]1CN(C)S(=O)(=O)c1ccc(F)cc1	none (no result: mABHD4 FP, SIAE primary, TCR CD3 inh, HTRA1 inh)
COc1ccc(C(=O)Oc2ccc3oc(=O)sc3c2)cc1	HTRA1 inh 45.4 | HTRA1 inh conf inactive
COc1cc(OC)nc(NC(=O)NS(=O)(=O)c2ccccc2Cl)n1	none
Cc1ccc2c(c1)c1c(n2C)C(C(N)=O)CCC1 (stereo unspecified)	none
Nc1ncnc2c1ncn2[C@@H]1O[C@H](C(=O)NCc2ccc(OC(F)(F)F)cc2)[C@@H](O)[C@H]1O	none (no result: ARNT-TACC3 inh, HTRA1 inh)
CC1(c2ccccc2)NC(=O)N(CC(=O)Nc2ccc(N3CCOCC3)cc2N2CCOCC2)C1=O (stereo unspecified)	none
COc1ccc(C(=O)N/N=C/c2cccnc2)cc1	none
C[C@H]1CN([C@@H](C)CO)C(=O)c2cccc(NS(=O)(=O)c3ccccc3)c2O[C@H]1CN(C)S(C)(=O)=O	none (no result: mABHD4 FP, SIAE primary, TCR CD3 inh, HTRA1 inh)
CCCC(=O)NC(c1ccc2c(c1)OCO2)c1cc(Cl)c2cccnc2c1O (stereo unspecified)	HTRA1 inh 62.4 (no result: mABHD4 FP, SIAE primary, TCR CD3 inh) | HTRA1 inh conf 59.3
COc1ccc2nc3ccccc3nc2c1N	HTRA1 inh 48.5 (no result: ARNT-TACC3 inh) | HTRA1 inh conf inactive
C/C(=N\NC(=O)CSc1nc2ccccc2o1)c1ccc(O)cc1	none
Cc1ccc(CNc2ccc(N3CCOCC3)cc2)s1	HTRA1 inh 36.4 | HTRA1 inh conf inactive
Oc1c(C(Nc2nc3ccccc3s2)c2ccco2)ccc2cccnc12 (stereo unspecified)	HTRA1 inh 36.3 | HTRA1 inh conf 39.5
CN1CCN(C(c2ccc(Br)cc2)c2cc(Cl)c3cccnc3c2O)CC1 (stereo unspecified)	HTRA1 inh 51.7 (no result: ARNT-TACC3 inh) | HTRA1 inh conf 70.2
Cc1cc(C)c2sc(NNC(=O)c3ccc(S(=O)(=O)N4CCc5ccccc5C4)cc3)nc2c1	HTRA1 inh 44.5 | HTRA1 inh conf 41.7
O=C(COC(=O)CSc1ccc(Cl)cc1)Nc1ccccc1	none
C/C=C/c1ccc([C@H]2[C@@H](CO)N(C(C)=O)[C@H]2CN(C)C(=O)c2ccccn2)cc1	none (no result: mABHD4 FP, SIAE primary, TCR CD3 inh, HTRA1 inh)
COc1ccc(-c2nc(C(=O)O)cs2)cc1OC	none
C[C@@H]1CN([C@@H](C)CO)C(=O)c2cc(NS(=O)(=O)c3cccs3)ccc2O[C@@H](C)CCCCO[C@@H]1CN(C)Cc1ccccc1	none (no result: mABHD4 FP, SIAE primary, TCR CD3 inh, HTRA1 inh)
C[C@H](CO)N1C[C@H](C)[C@@H](CN(C)S(=O)(=O)c2ccc(Cl)cc2)Oc2ccc(NC(=O)C3CCCCC3)cc2C1=O	none (no result: mABHD4 FP, SIAE primary, TCR CD3 inh, HTRA1 inh)
Cc1ccc(N=Nc2ccc(O)c3ncccc23)cc1C	HTRA1 inh 38.8 | HTRA1 inh conf 82.2
CCCC(=O)NC(c1ccc(Cl)cc1)c1ccc2cccnc2c1O (stereo unspecified)	HTRA1 inh 46.4 | HTRA1 inh conf 48.4
C[C@@H]1CN([C@@H](C)CO)C(=O)Cc2cc(NC(=O)c3ccncc3)ccc2O[C@@H]1CN(C)CC1CC1	none (no result: mABHD4 FP, SIAE primary, TCR CD3 inh, HTRA1 inh)
CN1C(=O)c2cc(NS(=O)(=O)c3ccc(F)cc3)ccc2OC[C@H]2O[C@H](CC(=O)NCC(F)(F)F)CC[C@@H]21	none (no result: mABHD4 FP, SIAE primary, TCR CD3 inh, HTRA1 inh)
C/C(=N\NC(=O)c1cc2ccccc2cc1O)c1ccc2c(c1)OCO2	HTRA1 inh 41.8 | HTRA1 inh conf inactive
O=C(c1ccccc1)N1CCN(c2ccc(NCc3ccc4c(c3)OCO4)cc2)CC1	none
C=CCOc1ccc(C2OC34CCCCC3C(C#N)(C#N)C2(C#N)C(=N)O4)cc1 (stereo unspecified)	HTRA1 inh 37.7 (no result: mABHD4 FP, SIAE primary, TCR CD3 inh) | HTRA1 inh conf inactive
O=C(COC(=O)c1ccc2ncsc2c1)NC(=O)NCc1ccccc1	HTRA1 inh 39.2 | HTRA1 inh conf inactive
N#C[C@@H]1[C@H](c2ccc(C#CC3CCCC3)cc2)[C@@H](CO)N1S(=O)(=O)c1ccccc1	none (no result: mABHD4 FP, SIAE primary, TCR CD3 inh, HTRA1 inh)
CC(=O)N(C)C[C@H]1Oc2cc(C#Cc3ccccc3F)ccc2S(=O)(=O)N([C@H](C)CO)C[C@H]1C	none (no result: mABHD4 FP, SIAE primary, TCR CD3 inh, HTRA1 inh)
CCOc1ccc(C(Nc2cccnc2)c2cc(Cl)c3cccnc3c2O)cc1 (stereo unspecified)	HTRA1 inh 43.2 | HTRA1 inh conf 41.9
Oc1ccc(N=Nc2ccccc2C(F)(F)F)c2cccnc12	HTRA1 inh 53.5 | HTRA1 inh conf 74.7
C/C(=N\NC(=O)CSc1nc2ccccc2o1)c1cccc(O)c1	HTRA1 inh 50.9 | HTRA1 inh conf inactive
COc1cccc(C2(C)NC(=O)N(CC(=O)Nc3ccc(N4CCOCC4)cc3)C2=O)c1 (stereo unspecified)	none
CO[C@H]1CN(C)C(=O)c2ccc(NC(=O)C3CC3)cc2OC[C@H](C)N(Cc2cc(F)ccc2F)C[C@@H]1C	none (no result: mABHD4 FP, SIAE primary, TCR CD3 inh, HTRA1 inh)
O=[N+]([O-])c1cc2cccnc2c2ncccc12	none (no result: ARNT-TACC3 inh, HTRA1 inh)
O=C1NN(c2ccc(Br)cc2)C(=O)/C1=C\c1ccc(O)cc1O	none
COc1ccc(C(NC(C)=O)c2cc(Cl)c3cccnc3c2O)cc1OC (stereo unspecified)	HTRA1 inh 42.1 | HTRA1 inh conf 56.0
Cc1cc(C(=O)O)c2ccccc2n1	none
CCn1c(=O)c(C(=O)CN2c3ccccc3CC2C)c(N)n(Cc2ccccc2)c1=O (stereo unspecified)	HTRA1 inh 37.8 | HTRA1 inh conf inactive
CCCC(=O)NC(c1cccs1)c1cc(Cl)c2cccnc2c1O (stereo unspecified)	HTRA1 inh 63.4 | HTRA1 inh conf 56.2
Brc1ccc(-c2csc3[n+]2CCCCC3)cc1	none (no result: ARNT-TACC3 inh)
CCCC(=O)NC(c1ccc(C)cc1)c1ccc2cccnc2c1O (stereo unspecified)	HTRA1 inh 45.4 (no result: mABHD4 FP, SIAE primary, TCR CD3 inh) | HTRA1 inh conf 58.4
O=C(Oc1c(CN2CCOCC2)cc(Cl)c2cccnc12)c1ccccc1Cl	ARNT-TACC3 inh 70.8, HTRA1 inh 37.1 | HTRA1 inh conf 39.2
O=C(OCCc1ccccc1)c1cc(O)c(O)c(O)c1	HTRA1 inh 55.7 | HTRA1 inh conf 86.6
